Results: ChEMBL document CHEMBL3393047, “Pyridine and pyridinone-based factor XIa inhibitors” (Bioorg Med Chem Lett, 2015)

Experiments:
Coagulation factor XI = Coagulation factor XI (Homo sapiens, UniProt P03951); experiment: Inhibition of human coagulation factor 11a after 10 to 120 mins
Plasma = experiment: Anticoagulant activity in human plasma assessed as concentration required to double the activated partial thromboplastin time; type: functional
Method in brief: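 In vitro clotting assay run in human plasma; activity read out as the activated partial thromboplastin time, and the value reported as EC2x, the concentration that doubles aPTT.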

Coagulation factor VII = target: T1, Coagulation factor VII (Homo sapiens, UniProt P08709); experiment: Inhibition of human coagulation factor 7a
T1 sequence (P08709 whole entry): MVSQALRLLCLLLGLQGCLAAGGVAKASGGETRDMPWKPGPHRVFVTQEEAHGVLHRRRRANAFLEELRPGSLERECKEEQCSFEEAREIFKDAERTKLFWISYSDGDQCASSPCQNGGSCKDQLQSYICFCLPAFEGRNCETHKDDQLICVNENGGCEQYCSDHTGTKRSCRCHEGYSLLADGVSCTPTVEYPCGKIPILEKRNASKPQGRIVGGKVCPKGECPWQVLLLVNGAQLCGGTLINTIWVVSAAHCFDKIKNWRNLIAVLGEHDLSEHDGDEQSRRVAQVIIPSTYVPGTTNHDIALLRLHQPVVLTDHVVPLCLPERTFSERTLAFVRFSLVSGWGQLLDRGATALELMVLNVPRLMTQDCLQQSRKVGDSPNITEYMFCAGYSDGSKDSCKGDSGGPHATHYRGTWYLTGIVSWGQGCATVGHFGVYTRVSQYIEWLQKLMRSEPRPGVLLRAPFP
Method in brief: (§1)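 Ki determined against purified human enzymes (selectivity panel of serine proteases).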

Coagulation factor IX = Coagulation factor IX (Homo sapiens, UniProt P00740); experiment: Inhibition of human coagulation factor 9a; method in brief: as §1
Coagulation factor IX, sequence (P00740 47-191 limits assumed): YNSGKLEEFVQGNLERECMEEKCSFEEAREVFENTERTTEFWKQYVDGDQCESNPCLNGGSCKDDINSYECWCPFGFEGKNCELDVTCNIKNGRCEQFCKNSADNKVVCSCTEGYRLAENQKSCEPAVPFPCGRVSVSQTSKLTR
Coagulation factor IX, sequence (P00740 227-461 limits assumed): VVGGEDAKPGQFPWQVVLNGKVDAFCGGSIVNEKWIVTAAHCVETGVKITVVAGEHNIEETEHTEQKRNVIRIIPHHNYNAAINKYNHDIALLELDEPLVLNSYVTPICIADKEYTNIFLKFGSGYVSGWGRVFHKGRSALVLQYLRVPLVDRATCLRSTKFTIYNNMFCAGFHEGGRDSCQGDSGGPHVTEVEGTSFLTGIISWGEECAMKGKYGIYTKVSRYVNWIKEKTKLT

Coagulation factor X = Coagulation factor X (Homo sapiens, UniProt P00742); experiment: Inhibition of human coagulation factor 10a; method in brief: as §1
Coagulation factor X, sequence (P00742 41-179 limits assumed): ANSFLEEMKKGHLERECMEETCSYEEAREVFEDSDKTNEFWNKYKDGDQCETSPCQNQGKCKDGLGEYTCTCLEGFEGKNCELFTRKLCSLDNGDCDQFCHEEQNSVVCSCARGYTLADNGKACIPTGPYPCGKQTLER
Coagulation factor X, sequence (P00742 235-488 limits assumed): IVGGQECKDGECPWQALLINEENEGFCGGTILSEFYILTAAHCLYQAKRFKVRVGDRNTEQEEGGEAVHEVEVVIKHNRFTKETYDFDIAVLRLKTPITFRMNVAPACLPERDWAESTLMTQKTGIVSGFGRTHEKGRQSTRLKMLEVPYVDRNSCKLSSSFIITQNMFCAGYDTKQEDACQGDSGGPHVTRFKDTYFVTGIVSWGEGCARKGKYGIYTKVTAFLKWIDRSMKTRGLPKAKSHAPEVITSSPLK

Prothrombin = Prothrombin (Homo sapiens, UniProt P00734); experiment: Inhibition of human thrombin; method in brief: as §1
Trypsin = Trypsin (Homo sapiens, UniProt P07477+P07478+P35030); experiment: Inhibition of human trypsin; type: protein assay; method in brief: as §1
Plasma kallikrein = Plasma kallikrein (Homo sapiens, UniProt P03952); experiment: Inhibition of human plasma kallikrein; method in brief: as §1
Plasma kallikrein, sequence (P03952 20-390 limits assumed): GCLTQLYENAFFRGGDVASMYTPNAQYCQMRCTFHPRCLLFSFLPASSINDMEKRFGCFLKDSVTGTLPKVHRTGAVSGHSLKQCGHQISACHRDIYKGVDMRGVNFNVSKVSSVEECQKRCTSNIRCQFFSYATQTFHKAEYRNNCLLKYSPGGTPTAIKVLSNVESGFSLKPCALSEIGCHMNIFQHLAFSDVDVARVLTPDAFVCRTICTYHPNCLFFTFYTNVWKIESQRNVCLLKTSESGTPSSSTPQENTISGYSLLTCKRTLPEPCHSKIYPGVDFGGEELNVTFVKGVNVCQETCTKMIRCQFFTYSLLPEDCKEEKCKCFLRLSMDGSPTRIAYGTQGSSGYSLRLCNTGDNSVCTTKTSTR
Plasma kallikrein, sequence (P03952 391-638 limits assumed): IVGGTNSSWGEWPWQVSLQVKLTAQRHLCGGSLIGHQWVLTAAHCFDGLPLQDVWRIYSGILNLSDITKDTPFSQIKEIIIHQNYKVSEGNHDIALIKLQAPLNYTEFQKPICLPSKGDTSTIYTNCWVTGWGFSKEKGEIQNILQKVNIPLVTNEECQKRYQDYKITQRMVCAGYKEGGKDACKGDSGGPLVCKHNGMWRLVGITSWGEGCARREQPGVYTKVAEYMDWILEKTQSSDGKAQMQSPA

[1] = target: Vitamin K-dependent protein C (Homo sapiens, UniProt P04070); experiment: Inhibition of human activated protein C; method in brief: as §1
Vitamin K-dependent protein C, sequence (P04070 43-197 limits assumed): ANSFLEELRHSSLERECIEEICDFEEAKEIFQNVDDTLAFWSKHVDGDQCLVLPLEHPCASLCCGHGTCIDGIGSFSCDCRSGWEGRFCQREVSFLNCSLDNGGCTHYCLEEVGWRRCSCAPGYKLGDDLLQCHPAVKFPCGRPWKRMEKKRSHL
Vitamin K-dependent protein C, sequence (P04070 212-461 limits assumed): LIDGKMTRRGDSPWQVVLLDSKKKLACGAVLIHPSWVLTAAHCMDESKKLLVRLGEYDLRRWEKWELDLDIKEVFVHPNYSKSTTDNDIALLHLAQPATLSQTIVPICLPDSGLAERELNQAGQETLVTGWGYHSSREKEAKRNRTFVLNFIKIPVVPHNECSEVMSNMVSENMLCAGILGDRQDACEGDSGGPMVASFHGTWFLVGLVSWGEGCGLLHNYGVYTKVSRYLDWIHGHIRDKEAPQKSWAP

Plasminogen = Plasminogen (Homo sapiens, UniProt P00747); experiment: Inhibition of human plasmin; method in brief: as §1
Plasminogen, sequence (P00747 97-580 limits assumed): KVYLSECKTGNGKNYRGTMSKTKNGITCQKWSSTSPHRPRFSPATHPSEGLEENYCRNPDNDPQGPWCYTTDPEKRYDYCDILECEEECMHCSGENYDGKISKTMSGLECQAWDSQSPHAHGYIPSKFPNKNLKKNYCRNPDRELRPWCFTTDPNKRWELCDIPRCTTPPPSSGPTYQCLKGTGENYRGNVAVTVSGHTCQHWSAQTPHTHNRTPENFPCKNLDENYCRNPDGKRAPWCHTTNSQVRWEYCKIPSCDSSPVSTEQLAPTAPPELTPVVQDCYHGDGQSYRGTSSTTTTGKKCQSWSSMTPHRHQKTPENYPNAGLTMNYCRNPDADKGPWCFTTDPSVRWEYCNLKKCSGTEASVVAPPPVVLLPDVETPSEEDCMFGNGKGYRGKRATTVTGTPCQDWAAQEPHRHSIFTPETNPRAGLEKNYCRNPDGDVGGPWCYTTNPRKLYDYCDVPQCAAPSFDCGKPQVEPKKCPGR
Plasminogen, sequence (P00747 581-810 limits assumed): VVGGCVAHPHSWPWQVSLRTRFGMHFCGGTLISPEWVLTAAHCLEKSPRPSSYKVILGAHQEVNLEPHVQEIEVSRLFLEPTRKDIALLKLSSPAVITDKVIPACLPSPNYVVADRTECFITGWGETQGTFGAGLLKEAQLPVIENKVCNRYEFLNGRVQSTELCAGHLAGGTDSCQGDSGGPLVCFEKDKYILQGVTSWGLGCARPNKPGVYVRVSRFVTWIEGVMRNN

[2] = target: Tissue-type plasminogen activator (Homo sapiens, UniProt P00750); experiment: Inhibition of human TPA; method in brief: as §1
Tissue-type plasminogen activator, sequence (P00750 whole entry): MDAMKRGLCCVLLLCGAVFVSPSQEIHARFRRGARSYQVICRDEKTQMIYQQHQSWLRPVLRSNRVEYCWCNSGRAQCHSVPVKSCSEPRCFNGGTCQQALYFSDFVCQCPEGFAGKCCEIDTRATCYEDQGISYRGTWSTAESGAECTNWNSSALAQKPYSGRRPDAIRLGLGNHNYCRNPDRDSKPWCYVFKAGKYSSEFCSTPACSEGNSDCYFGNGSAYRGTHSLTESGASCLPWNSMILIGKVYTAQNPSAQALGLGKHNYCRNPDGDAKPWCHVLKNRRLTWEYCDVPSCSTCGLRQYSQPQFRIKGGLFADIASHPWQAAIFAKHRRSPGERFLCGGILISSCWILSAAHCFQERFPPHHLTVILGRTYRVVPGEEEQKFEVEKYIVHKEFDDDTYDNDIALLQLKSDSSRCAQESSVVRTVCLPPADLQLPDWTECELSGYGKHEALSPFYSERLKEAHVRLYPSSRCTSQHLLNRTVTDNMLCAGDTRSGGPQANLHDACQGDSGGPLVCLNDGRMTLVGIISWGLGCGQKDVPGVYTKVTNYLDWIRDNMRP

[3] = target: Urokinase-type plasminogen activator (Homo sapiens, UniProt P00749); experiment: Inhibition of human urokinase; method in brief: as §1
[4] = Inhibition of human chymotrypsin; method in brief: as §1

Coagulation factor XI, sequence (P03951 19-387 limits assumed): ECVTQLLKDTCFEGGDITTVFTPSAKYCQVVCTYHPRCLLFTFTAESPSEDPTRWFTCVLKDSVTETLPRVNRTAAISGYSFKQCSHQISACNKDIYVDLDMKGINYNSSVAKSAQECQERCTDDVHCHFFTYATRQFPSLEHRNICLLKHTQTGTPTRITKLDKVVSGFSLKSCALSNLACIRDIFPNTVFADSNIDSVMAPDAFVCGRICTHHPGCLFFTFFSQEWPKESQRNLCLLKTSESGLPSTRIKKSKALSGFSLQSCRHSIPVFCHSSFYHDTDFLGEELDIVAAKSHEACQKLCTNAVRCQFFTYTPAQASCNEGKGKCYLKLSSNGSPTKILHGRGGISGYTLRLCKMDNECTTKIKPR
Coagulation factor XI, sequence (P03951 388-625 limits assumed): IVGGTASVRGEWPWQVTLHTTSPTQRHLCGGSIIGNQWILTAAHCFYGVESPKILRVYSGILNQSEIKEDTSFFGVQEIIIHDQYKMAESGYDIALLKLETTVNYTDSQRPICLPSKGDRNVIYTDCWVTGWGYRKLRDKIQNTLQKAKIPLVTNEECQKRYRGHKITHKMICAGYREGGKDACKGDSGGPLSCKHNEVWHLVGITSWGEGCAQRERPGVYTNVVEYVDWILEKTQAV

NC[C@H]1CC[C@H](C(=O)NC(Cc2ccccc2)c2cc[n+]([O-])c(-c3ccccc3)c2)CC1 (mixture of isomers)
Ki (Coagulation factor XI): 2530 nM

COc1cc(-c2ccccc2)cc(C(Cc2ccccc2)NC(=O)[C@H]2CC[C@H](CN)CC2)n1 (mixture of isomers)
Ki (Coagulation factor XI): 949 nM

Cn1c(C(Cc2ccccc2)NC(=O)[C@H]2CC[C@H](CN)CC2)cc(-c2ccccc2)cc1=O (mixture of isomers)
Ki (Coagulation factor XI): 479 nM

NC[C@H]1CC[C@H](C(=O)N[C@@H](Cc2ccccc2)c2nc(-c3ccc4c(N)n[nH]c4c3)c[nH]2)CC1
Ki (Coagulation factor XI): 3.2 nM
2aPTT (Plasma): 3 µM

NC[C@H]1CC[C@H](C(=O)NC(Cc2ccccc2)c2cc(-c3ccc4c(N)n[nH]c4c3)cc(=O)[nH]2)CC1 (mixture of isomers)
Ki (Coagulation factor XI): 3.7 nM
2aPTT (Plasma): 2.5 µM

NC[C@H]1CC[C@H](C(=O)N[C@H](Cc2ccccc2)c2cc(-c3ccc4c(N)n[nH]c4c3)ccn2)CC1
Ki (Coagulation factor XI): 1070 nM

NC[C@H]1CC[C@H](C(=O)N[C@@H](Cc2ccccc2)c2cccc(-c3ccc4c(N)n[nH]c4c3)c2)CC1
Ki (Coagulation factor XI): 21 nM
2aPTT (Plasma): 37 µM

NC[C@H]1CC[C@H](C(=O)NC(Cc2ccccc2)c2cc(-c3ccccc3)cc(Cl)n2)CC1 (mixture of isomers)
Ki (Coagulation factor XI): 206 nM

NC[C@H]1CC[C@H](C(=O)NC(Cc2ccccc2)c2cccc(-c3ccc4c(N)n[nH]c4c3)c2)CC1 (mixture of isomers)
Ki (Coagulation factor XI): 42 nM
2aPTT (Plasma): >40 µM

NC[C@H]1CC[C@H](C(=O)NC(Cc2ccccc2)c2cc(-c3ccccc3)cc[n+]2[O-])CC1 (mixture of isomers)
Ki (Coagulation factor XI): 1690 nM

NC[C@H]1CC[C@H](C(=O)N[C@@H](Cc2ccccc2)c2cc(-c3ccc4c(N)n[nH]c4c3)ccn2)CC1
Ki (Coagulation factor XI): 8.4 nM
2aPTT (Plasma): 4.5 µM
Ki (Coagulation factor VII): > 10900 nM
Ki (Coagulation factor IX): > 34900 nM
Ki (Coagulation factor X): > 9000 nM
Ki (Prothrombin): > 12600 nM
Ki (Trypsin): 64 nM
Ki (Plasma kallikrein): 24 nM
Ki [1]: > 21400 nM
Ki (Plasminogen): > 22100 nM
Ki [2]: > 21900 nM
Ki [3]: > 14100 nM
Ki [4]: > 20800 nM

NC[C@H]1CC[C@H](C(=O)NC(Cc2ccccc2)c2cccc(-c3ccccc3)c2)CC1 (mixture of isomers)
Ki (Coagulation factor XI): 936 nM

NC[C@H]1CC[C@H](C(=O)NC(Cc2ccccc2)c2cc(-c3ccccc3)c[n+]([O-])c2)CC1 (mixture of isomers)
Ki (Coagulation factor XI): 1060 nM

CNc1cc(-c2ccccc2)cc(C(Cc2ccccc2)NC(=O)[C@H]2CC[C@H](CN)CC2)n1 (mixture of isomers)
Ki (Coagulation factor XI): 860 nM

NC[C@H]1CC[C@H](C(=O)NC(Cc2ccccc2)c2cc(-c3ccccc3)ncn2)CC1 (mixture of isomers)
Ki (Coagulation factor XI): 331 nM

NC[C@H]1CC[C@H](C(=O)NC(Cc2ccccc2)c2cc(-c3ccc4c(N)n[nH]c4c3)ccn2)CC1 (mixture of isomers)
Ki (Coagulation factor XI): 13 nM
2aPTT (Plasma): 6 µM

NC[C@H]1CC[C@H](C(=O)NC(Cc2ccccc2)c2cccc(-c3ccccc3)n2)CC1 (mixture of isomers)
Ki (Coagulation factor XI): 30200 nM

NC[C@H]1CC[C@H](C(=O)N[C@H](Cc2ccccc2)c2cccc(-c3ccc4c(N)n[nH]c4c3)c2)CC1
Ki (Coagulation factor XI): 6160 nM

NC[C@H]1CC[C@H](C(=O)NC(Cc2ccccc2)c2cc(-c3ccccc3)c(F)cn2)CC1 (mixture of isomers)
Ki (Coagulation factor XI): 433 nM

NC[C@H]1CC[C@H](C(=O)NC(Cc2ccccc2)c2cc(-c3ccccc3)cc(N)n2)CC1 (mixture of isomers)
Ki (Coagulation factor XI): 227 nM

NC[C@H]1CC[C@H](C(=O)NC(Cc2ccccc2)c2cc(-c3ccccc3)ccn2)CC1 (mixture of isomers)
Ki (Coagulation factor XI): 377 nM

NC[C@H]1CC[C@H](C(=O)N[C@@H](Cc2ccccc2)c2nc(-c3ccccc3)c(Cl)[nH]2)CC1
Ki (Coagulation factor XI): 12 nM

NC[C@H]1CC[C@H](C(=O)NC(Cc2ccccc2)c2cc(-c3ccccc3)cc(O)n2)CC1 (mixture of isomers)
Ki (Coagulation factor XI): 113 nM

NC[C@H]1CC[C@H](C(=O)NC(Cc2ccccc2)c2cncc(-c3ccccc3)c2)CC1 (mixture of isomers)
Ki (Coagulation factor XI): 330 nM

NC[C@H]1CC[C@H](C(=O)N[C@@H](Cc2ccccc2)c2nccc(-c3ccccc3)n2)CC1
Ki (Coagulation factor XI): 11400 nM

NC[C@H]1CC[C@H](C(=O)NC(Cc2ccccc2)c2ccnc(-c3ccccc3)c2)CC1 (mixture of isomers)
Ki (Coagulation factor XI): 320 nM
